Results gathered from unrelated publications.
Lines come from different studies, so protocols differ.
Observed: microbial growth

C/C(=C\c1ccc(C#N)cc1)C(=O)Nc1ccc(C(=O)N[C@@H](CC(N)=O)C(=O)Nc2ccc(C(=O)Nc3ccc(C(=O)Nc4ccc(C(=O)O)cc4)c(O)c3OC(C)C)cc2)cc1  MIC (Klebsiella aerogenes; DSM30053): 0.25 µg/mL
CCCCCCC/C=C/C(=O)N1C(=O)/C(=C(/C)O)C(=O)C1CCC(=O)O (stereo not drawn)  MIC (Stenotrophomonas maltophilia; ATCC13637): 200 µg/mL
O=C1NC(=S)N/C1=C\c1c2ccccc2c(-c2ccc(N(c3ccccc3)c3ccccc3)cc2)c2ccccc12  MIC (Streptococcus mutans; broth dilution; ATCC25175): > 1000 µg/mL
CO[C@@H](C(N)=O)[C@H](NC(=O)c1ccc(NC(=O)c2ccc(C#N)cc2)cc1)C(=O)Nc1ccc(C(=O)Nc2ccc(C(=O)Nc3ccc(C(=O)O)cc3)c(O)c2OC(C)C)cc1  MIC (Klebsiella aerogenes; DSM30053): 2 µg/mL
CCCCCCC/C=C/C(=O)N1C(=O)/C(=C(\O)c2ccc(OCOCCOC)cc2)C(=O)C1CC(C)C (stereo not drawn)  MIC (Stenotrophomonas maltophilia; ATCC13637): 200 µg/mL
O=C1NC(=S)S/C1=C\c1ccc(-c2ccc(N(c3ccccc3)c3ccccc3)cc2)c2ccccc12  MIC (Streptococcus pyogenes; broth dilution; ATCC19615): 1000 µg/mL
O=c1[nH]c(NCc2ccc(Cl)c(Cl)c2)nc2ncn(CCCCCN3CCOCC3)c12  MIC (Bifidobacterium; agar dilution; 48 h): > 32 µg/mL
CC(C)Oc1c(NC(=O)c2ccc(NC(=O)[C@H](CC(N)=O)NC(=O)c3ccc(NC(=O)c4ccc(C#N)s4)cc3)cc2)ccc(C(=O)Nc2ccc(C(=O)O)cc2)c1O  MIC (Klebsiella aerogenes; DSM30053): 0.25 µg/mL
O=C1NC(=S)S/C1=C\c1ccc(-c2ccc(N(c3ccccc3)c3ccccc3)cc2)cc1  MIC (Streptococcus mutans; broth dilution; ATCC25175): 1000 µg/mL
CCCCCCC/C=C/C(=O)N1C(=O)/C(=C(\O)CCCC)C(=O)C1CC(C)C (stereo not drawn)  MIC (Stenotrophomonas maltophilia; ATCC13637): > 200 µg/mL
O=C1NC(=S)N/C1=C\c1ccc(-c2ccc(N(c3ccccc3)c3ccccc3)cc2)c2ccccc12  MIC (Streptococcus mutans; broth dilution; ATCC25175): > 1000 µg/mL
O=C(Nc1ccc2c(c1)OC(F)(F)O2)Nc1ccc(Cl)c(C(F)(F)F)c1  MIC (Klebsiella aerogenes; DSM30053): > 100 µM
CCCCCCC/C=C/C(=O)N1C(=O)/C(=C(/C)O)C(=O)C1CCCCN (stereo not drawn)  MIC (Stenotrophomonas maltophilia; ATCC13637): > 200 µg/mL
Cc1ncc([N+](=O)[O-])n1CCO  MIC (Bifidobacterium; agar dilution; 48 h): > 16 µg/mL
C[C@@H](O)[C@H]1C(=O)N2C(C(=O)O)=C(S[C@@H]3CN[C@H](C(=O)N(C)C)C3)[C@H](C)[C@H]12  MIC (Stenotrophomonas maltophilia; broth dilution; clinical isolate): > 64 µg/mL
